Sampled rows, rich in hits. Any-hit rate of the full collection: about 4.7%.
ADAM10 inh = human ADAM10 inhibitors, primary screen, biochemical, QFRET, HTS | inhibition, % at 7 µM | Disintegrin and metalloproteinase domain-containing protein 10 (Homo sapiens), O14672 | AID 720582, 2013 | 0.62% of 370,000 active | recombinant ADAM10, EDANS/DABCYL FRET peptide cleavage, 3 h;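 active means inhibition above a per-campaign cutoff equal to the mean of compounds falling between control-based bounds plus 3 SD, cut at about 20% in these data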;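 further: 0% = DMSO wells while the 100% control is not disclosed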
Target sequence (O14672 214-748 limits assumed): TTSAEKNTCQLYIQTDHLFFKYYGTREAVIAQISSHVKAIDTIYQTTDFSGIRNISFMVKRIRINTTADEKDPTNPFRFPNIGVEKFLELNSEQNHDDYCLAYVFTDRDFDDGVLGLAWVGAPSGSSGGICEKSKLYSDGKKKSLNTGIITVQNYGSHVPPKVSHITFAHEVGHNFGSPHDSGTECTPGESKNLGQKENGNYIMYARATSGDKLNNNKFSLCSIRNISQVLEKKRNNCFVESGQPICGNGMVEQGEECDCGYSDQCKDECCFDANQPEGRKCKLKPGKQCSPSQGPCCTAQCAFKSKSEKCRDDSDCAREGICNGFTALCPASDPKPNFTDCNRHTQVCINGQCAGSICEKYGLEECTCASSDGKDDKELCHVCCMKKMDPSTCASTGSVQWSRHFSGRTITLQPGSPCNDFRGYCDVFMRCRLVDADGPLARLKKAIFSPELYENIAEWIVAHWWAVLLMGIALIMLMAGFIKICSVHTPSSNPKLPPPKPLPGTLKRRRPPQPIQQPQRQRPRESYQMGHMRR
ADAM17 inh = ADAM17 inhibitors, primary screen, biochemical, QFRET; inhibition, % at 6.95 µM; 0.83% of 370,000 active; Disintegrin and metalloproteinase domain-containing protein 17 (Homo sapiens), P78536; recombinant ADAM17, EDANS/DABCYL FRET peptide cleavage;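 active means inhibition above the mean of compounds lying between control limits plus 3 SD, set per campaign, cut at about 8.5% in these data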;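 further: 0% = DMSO-only wells as the low control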
SKN-1 inh = suppressors of acrylamide-induced Pgst-4::GFP reporter in worms, primary screen, SKN-1 inhibitor project, whole organism, uHTS, GFP/RFP fluorescence ratio, strain VP596 | C. elegans VP596 Pgst-4::GFP/RFP ratio, 24 h | inhibition, % at 21.8 µM | 0.49% of 360,000 active;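 active means interference check ratio from 0.5 to 1.5 plus GFP to RFP signal ratio inhibition reaching or exceeding a fixed threshold, cut at about 30% in these data, passing the limit was not always enough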
MT1-MMP act inh = blockers of MT1-MMP proenzyme processing, primary screen, HT1080 RFP-PRO-GFP cells, GFP/RFP fluorescence. GFP/RFP ratio fluorescence, overnight; percent of plate control window, DMSO zero. GFP/RFP ratio change, % at 20 µM. 0.061% of 360,000 active. AID 651647, 2012. Matrix metalloproteinase-14 (Homo sapiens), P50281;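 active means GFP/RFP ratio change of at least 30% with cell ATP level not reduced by more than half and red fluorescence within 50% of control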
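Assay system: HT1080 cells carrying an RFP-PRO-GFP reporter | Dosing: Single dose of 20 µM compound, 1% DMSO final | Incubation: Cells overnight before dosing, compound overnight, 37 °C, 5% CO2 | Evaluation: GFP/RFP fluorescence ratio | Control set: DMSO and RFP-L50D-GFP cell wells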
MPTP block = mitochondrial permeability transition pore inhibitors, primary screen, biochemical, isolated mouse mitochondria, absorbance | Ca2+ swelling absorbance, 30 min | inhibition, % at 10 µM | 1.4% of 360,000 active | AID 602449, 2012;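 active means inhibition of 50% or more, scaled per plate between neutral and stimulator controls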;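 further: 0% = DMSO wells given calcium and 100% = 1 mM EGTA wells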
NR3A LBD binder = binders of NR3A ligand-binding domain, primary screen, biophysical, differential scanning fluorimetry, uHTS. NR3A LBD differential scanning fluorimetry, Tm shift; 0% = protein alone, 100% = glycine-bound protein. Tm shift relative to glycine control, % at 25 µM. AID 1259313, 2017. Glutamate receptor ionotropic, NMDA 3A (GRIN3A) ligand-binding domain. 2.5% of 340,000 active;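 active means melting temperature shift of at least 10% of the positive control shift, at one fixed dose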
ADAM10 counter = ADAM10 inhibitors, counter-screen for ADAM17 exosite inhibitor project, biochemical, FRET, human ADAM10 | shares compounds with ADAM17 inh | recombinant ADAM10, EDANS/DABCYL FRET peptide cleavage, 3 h | inhibition, % at 6.95 µM | 47% of 2,900 active | AID 743256, 2014;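 active means mean inhibition over the triplicate runs exceeds the activity threshold set in the earlier primary screen, cut at about 20% in these data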;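 further: 0% = DMSO wells and 100% = marimastat wells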
ADAM17 confirm = ADAM17 inhibitors, hit retest, confirmation, biochemical, QFRET peptide cleavage; shares compounds with ADAM17 inh; recombinant ADAM17, EDANS/DABCYL QFRET peptide cleavage; inhibition, % at 6.95 µM; 65% of 2,900 active;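 active means mean inhibition across replicates above the hit cutoff set in the primary screen, cut at about 8.5% in these data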;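 further: 0% = DMSO wells and 100% = marimastat wells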
* = called active by the depositor; i = inactive; · = no result given.

SMILES	ADAM10 inh	ADAM17 inh	SKN-1 inh	MT1-MMP act inh	MPTP block	NR3A LBD binder	ADAM10 counter	ADAM17 confirm
CCOc1cccc(OCCOc2ccc(C(=O)c3ccccc3)cc2)c1	10	10*	-4	3	4	-1	20	14*
NC(=O)[C@@H]1CC2(CC(c3cccc(NC(=O)COc4ccc(Cl)cc4)c3)=NO2)CN1C(=O)c1ccccc1 (some centres not stated)	-6	3	18	6	-2	-11	·	·
COc1ccc(Nc2ccc([N+](=O)[O-])cn2)cc1	12	10*	2	1	0	1	3	5
CCN1/C(=C/c2ccc3cc(C)ccc3[n+]2C)Sc2ccc3sccc3c21	-28	-1	58	-6	34	-3	·	·
Cc1cc(=O)n(C)c(=O)n1CCCCCOc1cccc([N+](=O)[O-])c1	0	-3	-13	2	3	1	·	·
COc1ccc(/C=N/NC(N)=S)cc1OC(=O)c1ccccc1	-1	9.1*	5	0	0	1	10	8
Cc1cc(N2CCN(C(=O)Oc3ccc(-c4ccccc4)cn3)CC2)c2ccccc2n1	-103	10*	·	·	·	·	20	15*
COc1ccc(NCC(=O)Nc2ccc(Br)cc2F)c(OC)c1	5	10*	0	15	3	0	27*	9.3*
Cn1c(SCc2cccc(Cl)c2)nc(C(F)(F)F)cc1=O	4	1	14	-1	0	4	·	·
Cc1cc(C)n(Cc2ccc(C(=O)NCc3ccco3)o2)n1	0	9.4*	36*	1	2	0	-8	-2
CC(C)(C)c1csc(NC(=O)Nc2ccccc2)n1	8	3	23	-18	4	-3	·	·
O=C(CSc1ccc(-c2ccco2)nn1)c1ccc(F)cc1	19	9.4*	8	8	2	-4	7	6
O=C(CSc1nc2ccccc2o1)Nc1nc2ccc(Br)cc2s1	-4	-5	17	1	-1	1	·	·
Cc1cccc(NCC(=O)NNC(=S)Nc2ccccc2)c1	14	12*	3	1	0	-8	13	5
N#C/C(=C\c1ccc(C(=O)O)cc1)c1ccccn1	-4	0	5	-3	0	0	·	·
Cc1oc(-c2ccccc2)cc1C(=O)Nc1ccccc1	-1	2	4	-1	-3	4	·	·
COC(=O)COc1ccc(C(=O)Cn2c(NCCCO)nc3ccccc32)cc1	1	0	-16	-1	-2	-2	·	·
COc1ccc(C)cc1S(=O)(=O)N(CC(=O)NCc1ccc(Cl)cc1)Cc1ccccc1	19	9.7*	13	-12	-2	-6	31*	17*
CC(C)(C(=O)N1CCC1(C)C(=O)Nc1ccccc1Br)c1ccccc1 (configuration not stated)	11	11*	2	5	0	·	-2	0
Cc1cnn(CCC(=O)NNC(=S)Nc2ccccc2)c1	10	12*	-3	0	-2	0	9	7
CCOC(=O)c1cccc(NC(=O)CCNS(=O)(=O)c2cc(Br)cnc2N)c1	-13	-5	6	1	1	-10	·	·
O=C(OCn1nnc2ccccc2c1=O)c1cn(-c2ccccc2)nc1-c1cccnc1	5	1	-7	-1	-2	-1	·	·
C=CCN1CC(=O)N2C(C)c3[nH]c4ccccc4c3C[C@H]2C1=O (some centres not stated)	-5	-2	-10	4	0	3	·	·
Cc1ccc(OCCC(=O)OCC(=O)Nc2ccc(C)c(S(=O)(=O)N3CCOCC3)c2)cc1	0	9.1*	-7	-1	0	-1	10	7
Cc1ccc(O)c(NC(=O)c2cc(-c3cccs3)on2)c1	-9	-2	22	-4	-1	0	·	·
CC1CCN(S(=O)(=O)c2ccc3c(c2)N(CC(=O)NCCCN2C(C)CCCC2C)C(=O)CO3)CC1 (configuration not stated)	2	14*	-23	-4	-2	0	0	8
O=C(NN=Cc1ccc(O)cc1)C(=O)NN=Cc1ccc(O)cc1	-3	4	0	1	-1	8	·	·
Cc1cc(NC(=O)CCC(=O)N(c2ccccc2)C(C(=O)NC2CCCC2)c2cccs2)no1 (configuration not stated)	-2	-1	-4	5	0	1	·	·

High-throughput results deposited in PubChem BioAssay by several laboratories.
